Screens: PubChem BioAssay, Broad Institute
HSF1 activator – increases HSF-1 driven luciferase reporter signal; NIH3T3-HGL HSF-1 luciferase reporter, MG132, 8 h; 100% = twice DMSO control signal; AID 504408; 300,000 tested, 1.7% active; activation, % at 9 µM;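 active = mean replicate activation of at least 50% with a set share of replicates each reaching 50%; inconclusive = only one of those two conditions met; inactive = mean below 50% and too few replicates reaching it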;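 note: 0% = median of the neutral control wells and 100% = twice that signal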
MITF act – activators of MITF-driven TRPM1 promoter activity in SK-MEL-5 cells. SK-MEL-5 TRPM1-promoter luciferase, 24 h; % of positive control, neutral wells = 0. activation, % at 12.5 µM. 300,000 tested, 0.75% active;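 active = mean activation of at least 80% with every replicate also reaching 80%; inconclusive = mean reaches 80% but some replicate falls short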;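 note: 0% = neutral control wells and 100% = parthenolide positive control wells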
Wnt act – Wnt/beta-catenin pathway activation; Wnt/beta-catenin reporter cell assay, activator, plate reader; activation, % at 9.35 µM; 300,000 tested, 1.2% active; AID 743398; in the data active = activation above about 30%, passing the limit was not always enough; inconclusive = no clear call, values can overlap the other calls;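 note: 0% = neutral control wells and 100% = positive control wells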
SR-BI DiI inh – blocks mouse SR-BI lipid uptake from DiI-HDL; Q61009; ldlA[mSR-BI] CHO cells, DiI-HDL uptake fluorescence, 3 h; inhibition, % at 12.5 µM; 320,000 tested, 0.96% active; AID 488896;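 active = mean replicate inhibition of at least 70% and a set share of replicates each scoring 70 or more; inconclusive = meets just one of the two criteria; inactive = fails both criteria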;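 note: 0% = median of neutral control wells and 100% = median of positive control wells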
Target sequence (Q61009 whole entry, looked up): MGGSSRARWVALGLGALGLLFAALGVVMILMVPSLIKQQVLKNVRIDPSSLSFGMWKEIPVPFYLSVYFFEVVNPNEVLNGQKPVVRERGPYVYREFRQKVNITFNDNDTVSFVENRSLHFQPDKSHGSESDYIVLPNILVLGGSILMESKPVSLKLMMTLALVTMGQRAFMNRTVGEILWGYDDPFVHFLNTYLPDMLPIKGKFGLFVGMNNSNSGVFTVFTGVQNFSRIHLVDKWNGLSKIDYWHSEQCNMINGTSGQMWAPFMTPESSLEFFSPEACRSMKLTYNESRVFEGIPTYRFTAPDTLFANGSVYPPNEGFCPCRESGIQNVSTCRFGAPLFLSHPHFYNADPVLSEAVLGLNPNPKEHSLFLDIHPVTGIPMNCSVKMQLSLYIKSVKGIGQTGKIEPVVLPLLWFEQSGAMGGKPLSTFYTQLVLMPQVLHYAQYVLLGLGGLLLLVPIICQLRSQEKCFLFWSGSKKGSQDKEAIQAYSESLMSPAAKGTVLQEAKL
SR-BI uptake up – SR-BI HDL lipid transfer activation. CHO ldlA[mSR-BI] cells, DiI-HDL uptake fluorescence, 3 h; 100 = double the neutral-control signal. activation, % at 12.5 µM. 320,000 tested, 0.096% active;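 active = mean replicate activation of at least 60% and every replicate at or above 60%; inconclusive = mean or all-replicate condition met, but not both; inactive = mean below 60% and not all replicates reaching 60%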;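 note: 0% = median plate neutral-control signal and 100% = twice that signal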
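Material: SR-BI-overexpressing, LDLR-lacking CHO cells; schedule: compound exposure 3 h, 37 °C; reagent: DiI-labelled HDL at 10 µg/mL final; technique: bottom-read fluorescence, 550/595 nm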
* hit, by the source's call; ? = inconclusive; . = no result shown. This is a sample that favours compounds with a hit; in the whole collection about 3.6% have one here.

SMILES	HSF1 activator	MITF act	Wnt act	SR-BI DiI inh	SR-BI uptake up
COc1cc(CN2C(=O)C(Cc3ccccc3)ON=C2c2ncccc2C)cc(OC)c1 (stereo not given)	.	.	-4.9	.	.
CCn1cc(C(=O)NN)c(=O)c2cc(F)c(NC3CCCCC3)cc21	66.4*	.	-0.4	30.0	-30.0
CCOC(=O)c1c(NC(=S)Nc2ccccc2)sc2c1CCCCC2	-7.2	6.4	.	67.0	-67.0
O=C(C[C@@H]1C/C=C\CC[C@H](Cc2ccc(F)cc2)C(=O)OC[C@@H]2CCCN2C1=O)N[C@H](CO)Cc1ccccc1	.	-10.2	-4.6	11.7	-11.7
Cc1ccccc1-c1nnc(-c2ccc(Br)cc2)o1	36.0	.	43.9*	7.5	-7.5
Nc1nc2c(ncn2[C@@H]2O[C@H](C(=O)NCC3CCCCC3)[C@@H](O)[C@H]2O)c(=O)[nH]1	.	.	-8.5	.	.
Nc1nc(N)c(C=Nc2ccc(Br)cc2)c(Nc2ccc(Br)cc2)n1	67.0*	-6.6	0.7	-2.2	2.2
NC(=O)c1ncn([C@@H]2O[C@H](C(=O)N[C@H](Cc3ccccc3)C(=O)N3CCN(CC(=O)Nc4ccccn4)CC3)[C@@H](O)[C@H]2O)n1	.	.	-4.0	.	.
COCCCN1C(=O)C(CC(=O)NCc2ccco2)CC(C(=O)N(C(C)C)C(C)C)=C1C (stereo not given)	.	.	-1.1	.	.
CSCC[C@H](NC(=O)[C@@H]1Cc2ccccc2CN1)C(=O)NC[C@H]1CC[C@H](C(=O)O)CC1	1.0	92.3*	0.2	-4.8	4.8
Clc1ccc(CSc2ccc(-c3ccco3)nn2)cc1	?	65.1	12.6	-20.8	20.8
Cc1ccc(S(=O)(=O)CCC(=O)OCC(=O)N(C)c2ccccc2)cc1	.	-1.8	-0.3	-19.1	19.1
Cc1ccc(NC(=O)C(=O)c2ccc(C)cc2)cc1	61.2*	64.8	?	-10.1	10.1
COc1cc(C(=O)Nc2ccc3c(c2)OCCO3)ccc1OC(F)F	41.7	97.8*	0.0	78.6*	-78.6
CCOC(=O)c1sc(NC(=O)Nc2ccc(Cl)cc2)cc1C	-8.5	33.4	15.5	75.7*	-75.7
CCOCC(=O)Nc1nc2ccc(OC)cc2s1	48.7	?	.	-6.0	6.0
Cn1c(SCc2ccccc2F)nnc1-c1ccccn1	44.9	53.7	56.0*	-11.6	11.6
O=C(COC(=O)c1ccccc1Nc1ccc(SC(F)F)cc1)NC1CC1	79.1*	21.0	15.8	47.7	-47.7
CN1CCN(C(=O)c2cc3c(c(-c4cccc(-c5cc6ccccc6o5)c4)n2)[C@H](CCO)N(S(=O)C(C)(C)C)C3)CC1 (stereo not given in full)	.	.	0.9	.	.
c1ccc(C2Oc3ccccc3C3CC(c4cccs4)=NN32)cc1 (stereo not given)	15.9	7.8	37.8*	4.6	-4.6
CS(=O)(=O)N1N=C(c2cccs2)CC1c1ccccc1 (stereo not given)	-3.2	-3.8	5.3	6.9	-6.9
C=C(C(=O)c1ccccc1)C(CC(=O)c1ccccc1)c1ccccc1 (stereo not given)	144.3*	-49.8	-9.0	-23.7	23.7
Cc1cccc(OCC(=O)O/N=C(\N)c2ccccn2)c1	44.9	98.6*	12.4	3.2	-3.2
Cc1ccc(N/N=C(\C#N)C(=N)N2CCCCCC2)cc1	47.8	9.7	11.0	11.8	-11.8
COc1ccccc1-c1csc(-n2ncc(C#N)c2N)n1	-8.9	8.2	3.4	32.7	-32.7
SMILES	HSF1 activator	MITF act	Wnt act	SR-BI DiI inh	SR-BI uptake up
CCN(CC)S(=O)(=O)c1cc(NC(=O)Cn2ncc(Cl)c(Cl)c2=O)ccc1C	120.5*	-82.9	-23.4	.	.
CCOC(=O)N1CCN(C(=O)C[C@H]2C[C@@]3(C(=O)OC)C(=C[C@H](COCc4ccccc4)O[C@@H]3C)N(CCC3=CCCCC3)C2=O)CC1	.	.	-4.7	.	.
Cc1cc(NC(=O)c2ccc3c(c2)OCCO3)ccc1NC(=O)c1cc2ccccc2o1	22.1	37.4	-0.9	67.8	-67.8
COc1ccc(OC)c2[nH]c(C(=O)O)cc12	-13.5	-9.6	-1.4	5.7	-5.7
O=C(NCCOc1ccccc1)c1cc2ccccc2o1	26.2	102.4*	14.9	-9.4	9.4
Cc1cc(C)c(S(=O)(=O)Nc2ccccc2)c(C)c1	.	1.6	-2.0	-10.3	10.3
N#CC1C(=O)NC(c2ccccc2)=CC1c1ccccc1 (stereo not given)	.	-12.9	0.2	-10.8	10.8
Cc1cc(NC(=O)CSc2nc3c(sc4ccccc43)c(=O)n2CCc2ccccc2)n[nH]1	37.4	.	.	15.1	-15.1
Cc1ccc(O)c(C(=O)/C=C/c2ccc3c(c2)OCCCO3)c1	447.6*	70.5	15.4	-10.8	10.8
COc1ccc(OCCOCCN2CCc3ccccc3C2)cc1	-6.9	.	-6.4	-15.9	15.9
COc1ccccc1C(=O)NC(=S)Nc1ccccc1N1CCCC1	-62.5	1.9	0.4	74.7*	-74.7
COc1ccc(NC(=O)CSc2c3c(nc4ccccc24)CCCC3)c(OC)c1	69.6*	-12.3	-11.1	26.5	-26.5
Oc1c(C=Nc2cccc3cccnc23)sc2ccccc12	-1.4	.	-14.1	.	.
Cc1c(NC(=O)c2cccc(NC(=O)C(C)Oc3ccccc3)c2)c(=O)n(-c2ccccc2)n1C (stereo not given)	.	.	1.8	.	.
CC(NC(=O)c1ccc(C(C)(C)C)cc1)C(c1cccs1)N1CCOCC1 (stereo not given)	69.1*	-0.6	-0.2	24.9	-24.9
CCOC(=O)c1ccc(-c2ccc(/C=N/NC(=O)Cc3nnc(N)s3)o2)cc1	71.2*	33.4	20.1	58.4	-58.4
COc1ccc(S(=O)(=O)N2CCOCC2)cc1N=Nc1sc(N)nc1-c1ccccc1	8.4	-7.6	-3.1	81.0*	-81.0
CCC(c1nnnn1Cc1ccco1)N(CCc1ccccc1)Cc1cc2cc(C)ccc2[nH]c1=O (stereo not given)	10.4	-7.0	.	1.2	-1.2
Cc1ccc(NCC(=O)c2ccc(C)cc2)cc1	19.8	84.4*	14.8	-15.8	15.8
COc1cc(NS(=O)(=O)c2ccc(NC(=S)NC(=O)/C=C/c3ccc(F)cc3)cc2)ncn1	2.4	-4.2	41.0*	.	.
C/C(=N\NC(=O)c1c(Br)c(C)nn1C)c1ccc(NC(=O)C(C)Oc2ccc(Cl)cc2C)cc1 (stereo not given)	17.1	-17.9	.	76.2*	-76.2
COc1ccc(NC(=O)c2cc(-c3ccc(F)cc3OC)n[nH]2)c(C)c1	.	.	-0.9	.	.
S=c1[nH]nc(-c2ccncc2)n1/N=C/c1cn(-c2ccccc2)nc1-c1ccc(Cl)cc1	15.8	.	47.8*	.	.
CC(=O)OC1COC(OC(C)=O)CO1 (stereo not given)	.	-7.6	-2.5	-6.0	6.0
COc1cc(CNC(=O)c2cc(-c3cc(Cl)ccc3C)n[nH]2)cc(OC)c1	.	.	0.2	.	.
SMILES	HSF1 activator	MITF act	Wnt act	SR-BI DiI inh	SR-BI uptake up
COc1cc(OC)cc(C(=O)Oc2ccc(/C=N/Nc3nc4ccccc4s3)cc2OC)c1	82.4*	0.4	41.0*	47.4	-47.4
COCCNC(=O)/C(C#N)=C/c1ccc(OCc2ccc(F)cc2)cc1	14.0	36.8	5.1	-7.0	7.0
O=C(N[C@H](C(=O)N1CCC[C@H]1C(=O)NC1CCCC1)C1CCCCC1)c1ccc(Cl)c(Cl)c1	.	.	-10.4	.	.
CCSc1nc(-c2ccccc2)nc(C(Cl)Cl)n1	57.4*	-95.9	-23.0	-15.4	15.4
O=C(Nc1nc2ccccc2s1)c1cc(-c2ccco2)nc2ccccc12	-24.6	12.6	-1.6	15.6	-15.6
CCCCOc1ccc(S(=O)(=O)NC(=O)C2(C)CCN2C(=O)Cc2cccs2)cc1 (stereo not given)	.	.	-1.1	.	.
COc1cccc(CNC(=O)[C@H]2CCCN2C(=O)[C@H]2CCCN2C(=O)c2c(F)cccc2F)c1	.	.	-6.9	.	.
